Screening data: PubChem BioAssay, The Scripps Research Institute Molecular Screening Center
ARFGAP1 inhibitor – inhibitors of rat ARFGAP1; Q62848; Arfgap1-stimulated ARF1 GTP hydrolysis, GDP FP detection; inhibition, % at 16.5 µM; hit rate 0.26% among 360,000; AID 651572;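 active = inhibition above a per-plate limit, mean inhibition of low control wells plus 3 SD, cut at about 25% in these data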
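Material: rat Arfgap1 GAP domain (His6, aa 1-136), purified enzyme. Also added: human ARF1(Δ1-17)-GTP substrate. Compound dosing: 16.5 µM single point, 1.26% DMSO. Timing: enzyme reaction 120 min at 25 °C after 20 min preincubation. Signal: GDP detection by fluorescence polarization. Read-out basis: percent inhibition of GAP-stimulated GDP formation, scaled between DMSO and no-Arfgap1 medians.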
pPAFAH inh – inhibitors of human plasma PAF acetylhydrolase (pPAFAH); Q13093; recombinant pPAFAH, FP-rhodamine probe fluorescence polarization; inhibition, % at 3.39 µM; hit rate 1.5% among 330,000; AID 463082;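 active = inhibition above the mean inhibition across the screen plus 3 SD, cut at about 25% in these data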;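 note: inhibitors block binding of the rhodamine activity-based probe so polarization drops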
Target sequence (Q13093 whole entry, looked up): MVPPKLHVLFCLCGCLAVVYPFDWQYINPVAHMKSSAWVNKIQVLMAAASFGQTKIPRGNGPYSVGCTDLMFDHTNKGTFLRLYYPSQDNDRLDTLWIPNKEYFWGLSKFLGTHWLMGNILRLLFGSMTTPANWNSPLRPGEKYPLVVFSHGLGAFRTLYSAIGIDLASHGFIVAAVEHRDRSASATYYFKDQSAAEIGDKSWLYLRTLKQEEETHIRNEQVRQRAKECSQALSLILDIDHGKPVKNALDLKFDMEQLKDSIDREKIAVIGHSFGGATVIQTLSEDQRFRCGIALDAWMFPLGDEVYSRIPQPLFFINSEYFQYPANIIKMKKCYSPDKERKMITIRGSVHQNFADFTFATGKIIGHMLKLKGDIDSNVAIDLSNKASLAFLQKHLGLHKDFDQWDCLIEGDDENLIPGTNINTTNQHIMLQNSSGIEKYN
PAFAH2 inh – inhibitors of human PAFAH2; recombinant PAFAH2, FP-rhodamine activity probe, fluorescence polarization; inhibition, % at 3.39 µM; hit rate 0.99% among 340,000;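 active = inhibition above the mean over all tested compounds plus 3 SD, cut at about 30% in these data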;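 note: inhibitors block probe labeling of enzyme so polarization drops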
PAFAH1B2 FP inh – blocks human PAF acetylhydrolase 1b catalytic subunit 2; inhibition, % at 3.39 µM; hit rate 1.2% among 340,000; P68402; recombinant PAFAH1B2, FP-rhodamine activity probe, fluorescence polarization;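 active = inhibition above the mean of all tested compounds plus 3 SD, cut at about 24% in these data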
Target sequence (P68402 whole entry, looked up): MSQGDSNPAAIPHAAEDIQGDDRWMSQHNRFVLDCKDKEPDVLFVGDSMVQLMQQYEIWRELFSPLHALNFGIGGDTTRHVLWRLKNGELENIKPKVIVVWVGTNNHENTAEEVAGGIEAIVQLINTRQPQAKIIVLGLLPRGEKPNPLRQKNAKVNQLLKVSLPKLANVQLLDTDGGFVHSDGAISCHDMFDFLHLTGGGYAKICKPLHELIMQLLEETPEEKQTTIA
ASAP1 GAP inh – ASAP1 ArfGAP inhibition; Q9ULH1; ASAP1-stimulated ARF1 GTP hydrolysis, GDP FP detection; inhibition, % at 16.5 µM; hit rate 0.19% among 360,000; AID 624377; in the data active = inhibition above about 25%
PAFAH1B3 FP inh – PAFAH1B3 (human) inhibition | recombinant PAFAH1B3, FP-rhodamine probe, fluorescence polarization | inhibition, % at 3.39 µM | hit rate 0.28% among 340,000;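 active = inhibition above the screen-wide average of all tested compounds plus 3 SD, cut at about 25% in these data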
PAFAH2 FP conf – confirmation of human PAFAH2 inhibitors; shares compounds with PAFAH2 inh; recombinant PAFAH2, FP-rhodamine activity probe, fluorescence polarization; inhibition, % at 3.39 µM; hit rate 65% among 2,300;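 active = mean inhibition over three repeats above a set limit taken from the earlier primary screen, cut at about 30% in these data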;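 note: inhibitor blocks binding of rhodamine activity probe so polarization falls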
Each line names hits and unclear results; the compound was inactive in the other large screens (follow-up assays come after a bar, where shown). Most compounds without a hit are left out; they make up all but 2.8% or so of the library.

O=C(COC(=O)/C=C/c1cccc(Cl)c1)NC1CCCC1	PAFAH2 inh 74 | PAFAH2 FP conf 66
CC1CCCC(NC(=O)COC(=O)c2cccc(NS(=O)(=O)/C=C/c3ccccc3)c2)C1C (centres undefined)	PAFAH2 inh 46 | PAFAH2 FP conf 40
N/C(Cc1cccc2ccccc12)=N\OC(=O)c1ccc2c(c1)OCO2	PAFAH2 inh 81.0 | PAFAH2 FP conf 78.2
CCN1C[C@@H]2[C@@H]3C(=O)N(Cc4ccccc4)C(=O)[C@@H]3[C@](Cc3ccccc3)(C1=O)N2C(=O)c1ccccc1	none (no result: pPAFAH inh)
Cn1nccc1C(=O)OCC(=O)Nc1ccccc1	PAFAH2 inh 39.6 (no result: pPAFAH inh) | PAFAH2 FP conf inactive
CCOC(=O)C1=CCN(S(=O)(=O)c2ccccc2Cl)C1c1ccc(C)cc1 (centres undefined)	none (no result: pPAFAH inh, PAFAH2 inh, PAFAH1B2 FP inh, PAFAH1B3 FP inh)
CC(CNC(=O)COC(=O)c1cccs1)c1ccccc1 (centres undefined)	PAFAH2 inh 75.4 | PAFAH2 FP conf 72.7
O=C(O)C1OC(Oc2c(-c3ccc(O)c(O)c3)oc3cc(O)cc(O)c3c2=O)C(O)C(O)C1O (centres undefined)	none (no result: ARFGAP1 inhibitor, PAFAH2 inh, PAFAH1B2 FP inh, ASAP1 GAP inh, PAFAH1B3 FP inh)
O=C(Nc1nccs1)c1ncc(Cl)c(Cl)c1Cl	none
C=CCOC(=O)N1CCC2CC1c1c(-c3ccc(C(F)(F)F)cc3)cccc12 (centres undefined)	none (no result: pPAFAH inh, PAFAH2 inh, PAFAH1B2 FP inh, PAFAH1B3 FP inh)
CCc1ccc(CN(C)Cc2nc(COc3ccccc3)no2)nc1	PAFAH2 inh 29.8 | PAFAH2 FP conf inactive
O=C(c1ccc(Oc2ccc([N+](=O)[O-])cc2Cl)cc1)N1CCCC1	PAFAH2 inh 40 | PAFAH2 FP conf 30
Brc1ccc2nc(-c3ccco3)c(CC3CCCCC3)n2c1	none (no result: pPAFAH inh, PAFAH2 inh, PAFAH1B2 FP inh, PAFAH1B3 FP inh)
COc1ccc2c(c1)C(CC(C)=O)N(c1ccc(-c3cccnc3)cc1)C(c1ccsc1)=C2 (centres undefined)	none (no result: pPAFAH inh, PAFAH2 inh, PAFAH1B2 FP inh, PAFAH1B3 FP inh)
CC1CCN(C(=O)COC(=O)/C=C/c2ccc(Br)o2)CC1	PAFAH2 inh 30.3 | PAFAH2 FP conf inactive
Cc1ccc(N=C2NC(=O)/C(=C/c3cccnc3)S2)cc1C	PAFAH2 inh 31.9 | PAFAH2 FP conf inactive
Cc1c(N/C(=N/S(=O)(=O)c2ccccc2)c2ccc(Cl)cc2)c(=O)n(-c2ccccc2)n1C	none
Cc1c(C)n(CC(O)CNCCO)c2ccccc12 (centres undefined)	none
CCN(c1cccc(C)c1)S(=O)(=O)c1ccc2c(c1)NC(=O)CCS2	PAFAH2 inh 48.3 | PAFAH2 FP conf 35.4
CCOC(=O)c1ccc(N2CCN(c3ccccc3F)CC2)c(NC(=O)Nc2ccccc2)c1	none
CCc1ccccc1NC(=O)COC(=O)c1cccs1	PAFAH2 inh 79.9 | PAFAH2 FP conf 76.2
Cc1ccccc1NCC(=O)N=Nc1c(O)[nH]c2ccc([N+](=O)[O-])cc12	none
O=C(COC(=O)c1cccs1)Nc1ccccc1C(F)(F)F	PAFAH2 inh 76.6 | PAFAH2 FP conf 54.4
Cc1ccc(S(=O)(=O)N2CCN(C(=O)/C=C/c3ccco3)CC2)cc1	none
CN(C)c1ccc(C(=O)OCC(=O)c2ccc[nH]2)cc1	PAFAH2 inh 68.2 | PAFAH2 FP conf 68.0
O=C(NCc1n[nH]c(=S)n1-c1ccc(Br)cc1)c1ccc(S(=O)(=O)N2CCCC2)cc1	none
CC(C)OC(=O)C1OC1(C)c1ccccc1 (centres undefined)	none (no result: pPAFAH inh)
COC(=O)c1sc(-c2ccccc2)cc1NC(=O)c1cc(OC)cc(OC)c1	none
O=C(COC(=O)c1cc(S(=O)(=O)N2CCOCC2)ccc1O)Nc1ccc2c(c1)OCO2	PAFAH2 inh 42 | PAFAH2 FP conf 32
OC(c1cccc(Cl)c1)c1nc(-c2cccc3cccnc23)cs1 (centres undefined)	none (no result: pPAFAH inh, PAFAH2 inh, PAFAH1B2 FP inh, PAFAH1B3 FP inh)
CCC(=O)N1CCc2cc(S(=O)(=O)NC(Cc3ccccc3)C(=O)NC3CCCCC3)ccc21 (centres undefined)	none (no result: pPAFAH inh)
COc1ccc(C(CNC(=O)COc2cc(C)c(Cl)c(C)c2)N2CCCCC2)cc1 (centres undefined)	none
O=C(Nc1ccc2c(c1)OCO2)c1cccc(S(=O)(=O)N2CCOCC2)c1	none
O=C(NC1CCCC1)c1sc(=S)n2c1[nH]c(=O)c1ccccc12	PAFAH2 inh 38.5 | PAFAH2 FP conf 31.9
O=C(COC(=O)/C=C/c1cccc(Cl)c1)NC1CC1	PAFAH2 inh 31 | PAFAH2 FP conf inactive
Cc1ccc(C(=O)COC(=O)c2cccs2)cc1	PAFAH2 inh 30.1 | PAFAH2 FP conf inactive
COc1ccccc1Nc1nc(N)nc(CSC(=S)N2CCCCC2)n1	PAFAH2 inh 37.2 | PAFAH2 FP conf inactive
O=C(COC(=O)CC1CCCCC1)Nc1c(Cl)cccc1Cl	PAFAH2 inh 37.6 | PAFAH2 FP conf 31.3
CCC(CC)NC(=O)COC(=O)c1cc(Br)ccc1Cl	PAFAH2 inh 33.3 | PAFAH2 FP conf inactive
CN(C)c1ccc(C(=O)OCC(=O)c2cccs2)cc1	PAFAH2 inh 70.8 | PAFAH2 FP conf 75.8
COc1cccc(C(=O)O/N=C(\N)CS(=O)(=O)c2ccccc2)c1	PAFAH2 inh 64 | PAFAH2 FP conf 45
Cc1c(C(c2cccc(Br)c2)c2c(C)n(C)n(-c3ccccc3)c2=O)c(=O)n(-c2ccccc2)n1C	PAFAH2 inh 38.7 | PAFAH2 FP conf inactive
Cc1ccsc1C(=O)OCc1nc2ccccc2c(=O)[nH]1	PAFAH2 inh 37.6 | PAFAH2 FP conf inactive
Cc1ccc(C(=O)c2ccccc2C(=O)OCC(=O)Nc2cccc([N+](=O)[O-])c2)cc1	PAFAH2 inh 72.6 | PAFAH2 FP conf 76.5
O=C(COC(=O)c1ccc(Br)o1)Nc1ncc(Cl)cc1Cl	none
O=C(Nc1ccc(C(=O)c2ccc(C(=O)O)c(C(=O)O)c2)cc1)c1ccccc1	none
CC(C)(C)OC(=O)N1CCc2onc(-c3ccccc3[N+](=O)[O-])c2C1=O	none (no result: pPAFAH inh, PAFAH2 inh, PAFAH1B2 FP inh, PAFAH1B3 FP inh)
CN(CC(=O)Nc1ccc(Cl)c(C(F)(F)F)c1)S(=O)(=O)c1cnc[nH]1	none (no result: pPAFAH inh, PAFAH2 inh, PAFAH1B2 FP inh, PAFAH1B3 FP inh)
O=C(OCC(=O)N1CCCc2ccccc21)c1cc(S(=O)(=O)N2CCOCC2)ccc1O	PAFAH2 inh 73 | PAFAH2 FP conf 63
COc1ccc(C(=O)OCC(=O)Nc2ccc3c(c2)OCO3)cc1S(=O)(=O)N1CCOCC1	PAFAH2 inh 81.6 (no result: pPAFAH inh) | PAFAH2 FP conf 82.2
O=C(COC(=O)CC1CCCC1)Nc1ccc(Cl)cn1	PAFAH2 inh 49.9 | PAFAH2 FP conf 38.1
CCCCn1c(N)c(N(CCOC)C(=O)CSCc2cccc(C)c2)c(=O)[nH]c1=O	none
CC(=O)c1ccc2c(c1)C1C=CCC1C(c1cc3c(cc1Br)OCO3)N2 (centres undefined)	none
CC(C(=O)N1CCc2ccccc2C1)N(c1ccccc1)S(C)(=O)=O (centres undefined)	none
CC(C)CCN1C(=O)c2ccc(C(=O)Nc3ccccc3C(=O)O)cc2C1=O	PAFAH2 inh 40.3 (no result: pPAFAH inh) | PAFAH2 FP conf inactive
O=C(CN1CCN(S(=O)(=O)c2ccc(Br)s2)CC1)NCC1CCCCC1	none (no result: pPAFAH inh, PAFAH2 inh, PAFAH1B2 FP inh, PAFAH1B3 FP inh)
N#C/C(=C(/O)COc1ccccc1)c1nc2ccccc2s1	none
COc1cccc2cc(C(=O)OCc3ccccc3)c(=O)oc12	none
CSc1cccc(NC(=O)CSc2ccc(Cl)cc2)c1	none
O=C(COC(=O)/C=C/c1cccc(Cl)c1)Nc1c(F)cccc1F	none
O=C(COC(=O)C1CC2C=CC1C2)Nc1cccc(S(=O)(=O)N2CCOCC2)c1 (centres undefined)	PAFAH2 inh 41 | PAFAH2 FP conf inactive
